Test results as given in ChEMBL document CHEMBL3044956, “Nematicidal and antifungal activities of annonaceous acetogenins from Annona squamosa against various plant pathogens” (J Agric Food Chem, 2011).
Values after ≈ are worked out from the molar mass of the structure shown.

Experiments:
[1] = tested on: Blumeria hordei; test: In vivo antifungal activity against Blumeria graminis f. sp. hordei infected barley seedlings assessed as control of barley powdery mildew disease development at 1 ug/ml treated 1 day before spore inoculation measured 3-7 days after inoculation; format: functional
How it was run: (§1)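 Potted seedlings sprayed to runoff with material dissolved in MeOH and diluted in 0.025% Tween 20 (5% MeOH); controls got the Tween/MeOH solution alone. Inoculated with spores or mycelial suspension 1 day later. Infected leaf or sheath area rated 3–7 days after inoculation; % control = 100(A−B)/A. Randomized complete block design, three replicates, run in duplicate; Tukey HSD.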

[2] = tested on: Blumeria hordei; test: In vivo antifungal activity against Blumeria graminis f. sp. hordei infected barley seedlings assessed as control of barley powdery mildew disease development at 100 ug/ml treated 1 day before spore inoculation measured 3-7 days after inoculation; format: functional; how it was run: as §1
[3] = tested on: Bursaphelenchus xylophilus; test: Nematicidal activity against second juvenile stage (J2) of Bursaphelenchus xylophilus assessed as mortality at >0.33 ug/ml after 2 days by microtiter plate assay method (Beneficial crop Pine); format: functional
How it was run: (§2)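 Pine wood nematodes reared on B. cinerea mycelia on PDA for 7 days at 28 °C. J2s collected in 0.01% Triton X-100 water and tested in microtiter plates. Compounds in DMSO or MeOH, solvent ≤1%; solvent-only controls. Concentrations 0.004–1 μg/mL. Mortality Abbott-corrected; LC50 by probit. Two runs, three replicates each.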

[4] = tested on: Bursaphelenchus xylophilus; test: Nematicidal activity against second juvenile stage (J2) of Bursaphelenchus xylophilus assessed as mortality after 2 days by microtiter plate assay method (Beneficial crop Pine); format: functional; settings: 48 h; how it was run: as §2
[5] = tested on: Meloidogyne incognita; test: Nematicidal activity against second juvenile stage (J2) of Meloidogyne incognita (root-knot nematode) assessed as mortality incubated in the dark at 28 degC after 3 days by light microscopy (benficial crop Tomato); format: functional; settings: 72 h
How it was run: (§3)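 M. incognita eggs taken from infected tomato roots with hypochlorite and J2s hatched in Baermann funnels at 28 °C. J2s from the first 3 days kept in 0.01% Tween 20 water and used within 24 h. About 100 J2s per well; stock added 1:100 in DMSO or MeOH (≤1%). Plates kept shaking in the dark at 28 °C, scored by microscope at 1, 2 and 3 days. Mortality Abbott-corrected. Two runs, three replicates each.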

[6] = tested on: Meloidogyne incognita; test: Nematicidal activity against second juvenile stage (J2) of Meloidogyne incognita (root-knot nematode) assessed as mortality incubated in the dark at 28 degC after 2 days by light microscopy (benficial crop Tomato); format: functional; settings: 48 h; how it was run: as §3
[7] = tested on: Rhizoctonia solani; test: In vivo antifungal activity against Rhizoctonia solani infected rice seedlings assessed as control of rice sheath blight disease development at 125 ug/ml treated 1 day before spore inoculation measured 3-7 days after inoculation; format: functional; how it was run: as §1
[8] = tested on: Botrytis cinerea; test: In vivo antifungal activity against Botryotinia fuckeliana infected in tomato seedlings assessed as control of tomato gray mold disease development at 250 ug/ml treated 1 day before spore inoculation measured 3-7 days after inoculation; format: functional; how it was run: as §1
[9] = tested on: Botrytis cinerea; test: In vivo antifungal activity against Botryotinia fuckeliana infected in tomato seedlings assessed as control of tomato gray mold disease development at 500 ug/ml treated 1 day before spore inoculation measured 3-7 days after inoculation; format: functional; how it was run: as §1
[10] = tested on: Rhizoctonia solani; test: In vivo antifungal activity against Rhizoctonia solani infected rice seedlings assessed as control of rice sheath blight disease development at 250 ug/ml treated 1 day before spore inoculation measured 3-7 days after inoculation; format: functional; how it was run: as §1
[11] = tested on: Rhizoctonia solani; test: In vivo antifungal activity against Rhizoctonia solani infected rice seedlings assessed as control of rice sheath blight disease development at 500 ug/ml treated 1 day before spore inoculation measured 3-7 days after inoculation; format: functional; how it was run: as §1
[12] = tested on: Pyricularia oryzae; test: In vivo antifungal activity against Magnaporthe oryzae infected rice seedlings assessed as control of rice blast disease development at 125 ug/ml treated 1 day before spore inoculation measured 3-7 days after inoculation; format: functional; how it was run: as §1
[13] = tested on: Pyricularia oryzae; test: In vivo antifungal activity against Magnaporthe oryzae infected rice seedlings assessed as control of rice blast disease development at 250 ug/ml treated 1 day before spore inoculation measured 3-7 days after inoculation; format: functional; how it was run: as §1
[14] = tested on: Pyricularia oryzae; test: In vivo antifungal activity against Magnaporthe oryzae infected rice seedlings assessed as control of rice blast disease development at 500 ug/ml treated 1 day before spore inoculation measured 3-7 days after inoculation; format: functional; how it was run: as §1
[15] = tested on: Puccinia recondita; test: In vivo antifungal activity against Puccinia recondita infected wheat seedlings assessed as reduction in wheat leaf rust disease symptoms development at 125 ug/ml treated 1 day before spore inoculation measured 7 days after inoculation; format: functional; design: scale not given: the % may be the effect or the level left; how it was run: as §1
[16] = tested on: Puccinia recondita; test: In vivo antifungal activity against Puccinia recondita infected wheat seedlings assessed as reduction in wheat leaf rust disease symptoms development at 250 ug/ml treated 1 day before spore inoculation measured 7 days after inoculation; format: functional; design: scale not given: the % may be the effect or the level left; how it was run: as §1
[17] = tested on: Puccinia recondita; test: In vivo antifungal activity against Puccinia recondita infected wheat seedlings assessed as reduction in wheat leaf rust disease symptoms development at 500 ug/ml treated 1 day before spore inoculation measured 7 days after inoculation; format: functional; design: scale not given: the % may be the effect or the level left; how it was run: as §1
[18] = tested on: Phytophthora infestans; test: In vivo antifungal activity against Phytophthora infestans zoospores infected tomato seedlings assessed as control of tomato late blight disease development treated 1 day before spore inoculation measured 3 days after inoculation; format: functional, organism-based; how it was run: as §1
[19] = tested on: Phytophthora infestans; test: Antifungal activity against Phytophthora infestans assessed as inhibition of radial mycelial growth at 11.11 to 900 ug/ml incubated at 20 degC for 5 to 7 days by poison plate assay; format: functional
How it was run: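 Poison-plate assay: material in MeOH added 1:100 to V8-agar at 50 °C, 2 mL per well of six-well plates, centre-inoculated with a 5 mm plug from the colony margin. Incubated at 20 °C until control growth reached the edge. Controls were 1% MeOH. Read as % inhibition of radial growth. Two runs, four replicates each. IC50 by probit.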

[20] = tested on: Phytophthora infestans; test: Antifungal activity against Phytophthora infestans assessed as inhibition of zoospore germination incubated in the dark at 20 degC for 24 hr by light microscopy; format: functional, organism-based
How it was run: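 Zoospores released by chilling sporangia 1 h at 4 °C, then filtered to remove sporangia. Test solution in MeOH mixed 1:100 with the suspension (1% MeOH control), loaded onto hole-slide glasses and kept humid at 20 °C for 24 h in the dark. Germinated cells counted per hole by light microscope. Experiment repeated, mean ± SD.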

[21] = tested on: Phytophthora infestans; test: Antifungal activity against Phytophthora infestans assessed as inhibition of sporangium germination incubated at 20 degC for 24 hr by light microscopy; format: functional, organism-based
How it was run: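 Sporangium germination: compounds serially diluted in MeOH (12500 to 391 μg/mL as stock series), sporangia incubated 24 h at 20 °C. About 100 sporangia per replicate scored for germination by light microscope. Experiment repeated, mean ± SD. IC50 by probit.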

[22] = tested on: Meloidogyne incognita; test: Nematicidal activity against second juvenile stage (J2) of Meloidogyne incognita (root-knot nematode) assessed as mortality incubated in the dark at 28 degC after 1 day by light microscopy (benficial crop Tomato); format: functional; settings: 24 h; how it was run: as §3
[23] = tested on: Colletotrichum coccodes; test: In vivo antifungal activity against Colletotrichum coccodes infected red pepper seedlings assessed as control of red pepper anthracnose development at 125 ug/ml treated 1 day before spore inoculation measured 3-7 days after inoculation; format: functional; how it was run: as §1
[24] = tested on: Colletotrichum coccodes; test: In vivo antifungal activity against Colletotrichum coccodes infected red pepper seedlings assessed as control of red pepper anthracnose development at 250 ug/ml treated 1 day before spore inoculation measured 3-7 days after inoculation; format: functional; how it was run: as §1
[25] = tested on: Colletotrichum coccodes; test: In vivo antifungal activity against Colletotrichum coccodes infected red pepper seedlings assessed as control of red pepper anthracnose development at 500 ug/ml treated 1 day before spore inoculation measured 3-7 days after inoculation; format: functional; how it was run: as §1
[26] = tested on: Blumeria hordei; test: In vivo antifungal activity against Blumeria graminis f. sp. hordei infected barley seedlings assessed as control of barley powdery mildew disease development at 125 ug/ml treated 1 day before spore inoculation measured 3-7 days after inoculation; format: functional; how it was run: as §1
[27] = tested on: Blumeria hordei; test: In vivo antifungal activity against Blumeria graminis f. sp. hordei infected barley seedlings assessed as control of barley powdery mildew disease development at 250 ug/ml treated 1 day before spore inoculation measured 3-7 days after inoculation; format: functional; how it was run: as §1
[28] = tested on: Blumeria hordei; test: In vivo antifungal activity against Blumeria graminis f. sp. hordei infected barley seedlings assessed as control of barley powdery mildew disease development at 500 ug/ml treated 1 day before spore inoculation measured 3-7 days after inoculation; format: functional; how it was run: as §1
[29] = tested on: Botrytis cinerea; test: In vivo antifungal activity against Botryotinia fuckeliana infected in tomato seedlings assessed as control of tomato gray mold disease development at 125 ug/ml treated 1 day before spore inoculation measured 3-7 days after inoculation; format: functional; how it was run: as §1
[30] = tested on: Botrytis cinerea; test: In vivo antifungal activity against Botryotinia fuckeliana infected in tomato seedlings assessed as control of tomato gray mold disease development at 5 ug/ml treated 1 day before spore inoculation measured 3-7 days after inoculation; format: functional; how it was run: as §1
[31] = tested on: Botrytis cinerea; test: In vivo antifungal activity against Botryotinia fuckeliana infected in tomato seedlings assessed as control of tomato gray mold disease development at 50 ug/ml treated 1 day before spore inoculation measured 3-7 days after inoculation; format: functional; how it was run: as §1
[32] = tested on: Colletotrichum coccodes; test: In vivo antifungal activity against Colletotrichum coccodes infected red pepper seedlings assessed as control of red pepper anthracnose development at 10 ug/ml treated 1 day before spore inoculation measured 3-7 days after inoculation; format: functional; how it was run: as §1
[33] = tested on: Colletotrichum coccodes; test: In vivo antifungal activity against Colletotrichum coccodes infected red pepper seedlings assessed as control of red pepper anthracnose development at 50 ug/ml treated 1 day before spore inoculation measured 3-7 days after inoculation; format: functional; how it was run: as §1

CCCCNC(=O)n1c(NC(=O)OC)nc2ccccc21 [BENOMYL]
Activity [1]: 75% | Activity [2]: 100%

CCCCCCCCCC[C@H](O)[C@H]1CC[C@H]([C@H]2CC[C@H]([C@H](O)CCCCCCCCCCCCC3=C[C@H](C)OC3=O)O2)O1 [BULLANIN]
mortality [3]: 100% | LC50 [4]: 0.018 µg/mL

CCCCCCCCCC[C@@H](O)[C@H]1CC[C@H]([C@H]2CC[C@H]([C@H](O)CCCCCCCCCCC3=C[C@H](C)OC3=O)O2)O1 (relative stereo) [REL-SQUAMOCIN-K]
mortality [3]: 100% | LC50 [4]: 0.039 µg/mL

CCCCCCCCCC[C@@H](O)[C@H]1CC[C@H]([C@H](O)CCCCCCCCCCCCCCC2=C[C@H](C)OC2=O)O1 (relative stereo) [REL-ANNOTEMOYIN-1]
LC50 [4]: 0.947 µg/mL

CCCCCC[C@H](O)CCC[C@@H](O)[C@H]1CC[C@H]([C@H]2CC[C@H]([C@H](O)CCCCCCCCCCCCC3=C[C@H](C)OC3=O)O2)O1 (relative stereo) [REL-SQUAMOCIN]
LC50 [5]: 54.9 µg/mL (≈ 88.1 µM) | LC50 [6]: > 100 µg/mL | Activity [7]: 0% | Activity [8]: 0% | Activity [9]: 0% | Activity [10]: 11.8% | Activity [11]: 0% | Activity [12]: 0% | Activity [13]: 0% | Activity [14]: 50% | Activity [15]: 0% | Activity [16]: 20% | Activity [17]: 83.3% | Activity [18]: Dose-dependent effect | growth inhibition (GI) [19]: 31% | IC50 [20]: 3.05 µg/mL (≈ 4.9 µM) | inhibition [20]: Dose-dependent effect | IC50 [21]: 1.24 µg/mL (≈ 1.99 µM) | inhibition [21]: Dose-dependent effect | mortality [3]: 100% | LC50 [4]: 0.006 µg/mL | LC50 [22]: > 100 µg/mL | Activity [23]: 0% | Activity [24]: 0% | Activity [25]: 0% | Activity [26]: 0% | Activity [27]: 0% | Activity [28]: 0% | Activity [29]: 0%

N#Cc1c[nH]cc1-c1cccc2c1OC(F)(F)O2 [FLUDIOXONIL]
Activity [30]: 83% | Activity [31]: 100%

N#Cc1sc2c(=O)c3ccccc3c(=O)c=2sc1C#N [DITHIANON]
Activity [32]: 20% | Activity [33]: 100%

CCCCCCCCCCCC[C@@H](O)[C@H]1CC[C@H]([C@H](O)CCCCCCCCCCCCC2=C[C@H](C)OC2=O)O1 (relative stereo) [REL-SOLAMIN]
LC50 [4]: > 1 µg/mL
